Data set [1] can be described thus: Cmax in Sprague-Dawley rat at 6 mg/kg, iv by UPLC-MS/MS analysis. The class given is ADME, organism-based. Further details: dose 6 mg/kg, route intravenous. The note with it: in vivo. In short, it runs like this: (§1)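 Male SD rats, 200-250 g, fasted 12 h with water, n=6. Oral dose of 12 mg/kg as JBP485 equivalent; dose-effect arms at 12 and 100 mg/kg. JBP485 given iv at 6 mg/kg as the reference. Jugular blood taken at 0.083-10 h. Plasma JBP485 by UPLC-MS/MS. Absolute F = (AUCpo×Div)/(AUCiv×Dpo)×100%, using AUC0-t.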

A short description of data set [2]: Terminal half-life in Sprague-Dawley rat at 6 mg/kg, iv by UPLC-MS/MS analysis. The class given is ADME, organism-based. The note with it: in vivo, read-out: beta t1/2 (converted). In short, it runs like this: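 Fasted male SD rats given JBP485 6 mg/kg intravenously. Jugular blood sampled 0.083–10 h, plasma by UPLC-MS/MS; n=6.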
Data set [3] can be described thus: AUC (0 to t) in Sprague-Dawley rat at 12 mg/kg, po by UPLC-MS/MS analysis. It is filed as ADME, organism-based. The note with it: in vivo. In short, it runs like this: as §1
A short description of data set [4]: Terminal half life in Beagle dog at 12 mg/kg, po by UPLC-MS/MS analysis. It is filed as ADME, organism-based, Canis lupus familiaris. The following applies: in vivo, read-out: beta t1/2 (converted). In short, it runs like this: (§2)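 Male beagle dogs, 2 years old, 8–10 kg, dosed orally at 12 mg/kg (prodrug calculated as JBP485) in aqueous solution. Jugular blood taken 0.167–8 h into heparin, centrifuged, plasma JBP485 by UPLC-MS/MS; n=6.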

Data set [5] deals with Rattus norvegicus. The experiment in a line: Anti-hepatitis activity in ANIT-induced Sprague-Dawley rat model of liver injury assessed as reduction in liver necrosis at 6.25 to 12.5 mg/kg, ip administered 30 mins prior to ANIT challenge and subsequent dosing at 8, 22, 32, and 46 hrs post ANIT challenge and measured 48 hrs post ANIT challenge by H and E staining-based assay. The class given is functional, organism-based. In short, it runs like this: (§3)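 ANIT 50 mg/kg ip liver-injury model in male SD rats, 6 per group. Oral or ip treatment at 30 min before and 8, 22, 32 and 46 h after ANIT. Liver excised at 48 h, fixed in 4% formalin, stained with H&E, and examined microscopically for hepatocellular edema and necrosis.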

Data set [6] relates to Rattus norvegicus. The experiment in a line: Anti-hepatitis activity in ANIT-induced Sprague-Dawley rat model of liver injury assessed as reduction in hepatocellular edema at 6.25 to 12.5 mg/kg, ip administered 30 mins prior to ANIT challenge and subsequent dosing at 8, 22, 32, and 46 hrs post ANIT challenge and measured 48 hrs post ANIT challenge by H and E staining-based assay. The class given is functional, organism-based. In short, it runs like this: as §3

Data set [7] relates to Rattus norvegicus. Briefly: Anti-hepatitis activity in ANIT-induced Sprague-Dawley rat model of liver injury assessed as reduction in hepatocellular edema at 6.25 to 25 mg/kg, po administered 30 mins prior to ANIT challenge and subsequent dosing at 8, 22, 32, and 46 hrs post ANIT challenge and measured 48 hrs post ANIT challenge by H and E staining-based assay. The class given is functional, organism-based. An outline of the steps:
as §3

The test system of data set [8] is Rattus norvegicus. Briefly: Anti-hepatitis activity in ANIT-induced ip dosed Sprague-Dawley rat model of cholestasis assessed as reduction in serum total bilirubin level administered 30 mins prior to ANIT challenge and subsequent dosing at 8, 22, 32, and 46 hrs post ANIT challenge and measured 48 hrs post ANIT challenge. The class given is functional, organism-based. In short, it runs like this:
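Male SD rats, 6 weeks old, fasted 12 h, 6 per group. Cholestasis induced by ANIT 50 mg/kg ip in olive oil. Test agents were given in water; UDCA 100 mg/kg was given orally in CMC-Na. Dosing at 30 min before and 8, 22, 32 and 46 h after ANIT. Serum taken from the abdominal aorta under chloral hydrate anesthesia at 48 h; total bilirubin measured with an assay kit.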

The target in data set [9] is T1, Solute carrier family 15 member 1 (Rattus norvegicus, UniProt P51574).
T1 sequence (P51574 whole entry): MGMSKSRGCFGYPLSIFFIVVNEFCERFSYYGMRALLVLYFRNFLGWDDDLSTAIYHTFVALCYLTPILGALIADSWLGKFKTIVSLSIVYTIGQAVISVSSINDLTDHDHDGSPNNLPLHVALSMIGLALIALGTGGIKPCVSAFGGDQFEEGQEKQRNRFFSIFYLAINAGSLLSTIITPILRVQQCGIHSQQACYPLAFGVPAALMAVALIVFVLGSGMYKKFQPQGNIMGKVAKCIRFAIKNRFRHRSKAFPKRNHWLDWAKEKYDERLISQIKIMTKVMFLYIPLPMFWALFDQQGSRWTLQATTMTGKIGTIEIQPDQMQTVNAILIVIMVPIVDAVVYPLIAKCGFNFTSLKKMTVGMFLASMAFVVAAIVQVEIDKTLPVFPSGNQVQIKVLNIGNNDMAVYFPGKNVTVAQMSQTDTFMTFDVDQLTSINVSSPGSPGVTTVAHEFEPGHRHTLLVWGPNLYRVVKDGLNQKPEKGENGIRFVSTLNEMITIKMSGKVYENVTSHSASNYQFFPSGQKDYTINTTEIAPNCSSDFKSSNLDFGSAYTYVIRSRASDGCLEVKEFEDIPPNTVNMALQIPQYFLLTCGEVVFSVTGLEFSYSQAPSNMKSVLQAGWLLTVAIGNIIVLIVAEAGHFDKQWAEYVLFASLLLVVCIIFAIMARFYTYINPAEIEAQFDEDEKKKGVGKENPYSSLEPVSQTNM
The experiment in a line: Ratio of test compound effect to JBP485 effect for substrate activity at PEPT1 in Sprague-Dawley rat jejunum assessed as effective permeability. It is filed as ADME, tissue-based. An outline of the steps: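 In situ single-pass jejunal perfusion in fasted (12 h) male SD rats anaesthetised with urethane 1.5 g/kg i.p. About 10 cm of jejunum was perfused at 0.2 mL/min with pH 6.0 HEPES buffer containing 5 mM compound. Outflow was collected 15–120 min after steady state and assayed by HPLC. Peff was calculated from outlet/inlet concentration and volume ratios and segment radius and length.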

A short description of data set [10]: Tmax in Sprague-Dawley rat assessed as JBP485 level at 12 mg/kg equiv of JBP485 administered orally by UPLC-MS/MS analysis. The following applies: in vivo, po. The class given is ADME, organism-based. An outline of the steps:
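Fasted male SD rats (200–250 g), oral 12 mg/kg (prodrugs calculated as JBP485). Jugular blood 0.083–10 h, centrifuged, plasma JBP485 by UPLC-MS/MS; n=6.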

Data set [11] in a line: Oral bioavailability in Sprague-Dawley rat assessed as JBP485 level at 12 mg/kg equiv of JBP485 by UPLC-MS/MS analysis. It is filed as ADME, organism-based. The note with it: in vivo. An outline of the steps: as §1
Data set [12] is described as follows: Terminal half life in Beagle dog assessed as JBP485 level at 12 mg/kg equiv of JBP485 administered orally by UPLC-MS/MS analysis. The class given is ADME, organism-based, Canis lupus familiaris. The note with it: in vivo, po. An outline of the steps:
as §2

Data set [13] deals with Rattus norvegicus. Briefly: Anti-hepatitis activity in ANIT-induced Sprague-Dawley rat model of liver injury assessed as reduction in serum aspartate aminotransferase level at 3.125 to 25 mg/kg, po administered 30 mins prior to ANIT challenge and subsequent dosing at 8, 22, 32, and 46 hrs post ANIT challenge and measured 48 hrs post ANIT challenge. It is filed as functional, organism-based. In short, it runs like this: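 ANIT (50 mg/kg ip, olive oil) cholestatic liver injury in male SD rats, 6 per group. Oral or ip dosing (UDCA 100 mg/kg po in CMC-Na) at 30 min before and 8, 22, 32 and 46 h after ANIT. Serum collected at 48 h from the abdominal aorta; ALT and AST activities measured with kits.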

Calls of active or inactive are those of the source. No cut-off for these calls is given here.

On to `O=C1N[C@@H](CO)C(=O)N2C[C@H](O)C[C@@H]12`, for which the Cmax in data set [1] worked out at 334.91 nM/ml. Besides, the half-life in [2] was 1.13 h; in [4] it was 5.23 h. The same molecule displayed an AUCt in data set [3] of 81.4 nM/ml.hr. For the same molecule, the outcome in the data set with Rattus norvegicus [5], with Rattus norvegicus [6] and in the data set with Rattus norvegicus [7] was Active. Further, in the data set with Rattus norvegicus [8], the Activity entry was “Dose-dependent effect”.

A word on the Tmax: it is the time from dosing to the highest level. As for `CC(C)[C@H](N)C(=O)OC[C@@H]1NC(=O)[C@@H]2C[C@@H](O)CN2C1=O`, the Ratio in data set [9] came out at 6.03. Besides, the time to peak (Tmax) in data set [10] worked out at 0.57 h. Also, in data set [11], the F was found to be 50.1%. Further, the “beta t1/2” value in data set [12] came out at 1.68 h. Further, in the data set with Rattus norvegicus [13], the outcome was Active.

The values above are taken from ChEMBL document CHEMBL4373712, “Bioactivatable Pseudotripeptidization of Cyclic Dipeptides To Increase the Affinity toward Oligopeptide Transporter 1 for Enhanced Oral Absorption: An Application to Cyclo(l-Hyp-l-Ser) (JBP485)” (J Med Chem, 2019).
